Experiments:
Format in all cases: functional
K562 = assay: Growth inhibition of human K562 cells incubated for 48 hrs by sulforhodamine B assay; settings: K562, 48 h; for TGI: read-out: pTGI (converted)
How it was run: (§1)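 Run in the NCI-60 human tumour cell line panel with dose-response testing. GI50 was determined for each cell line from its dose-response data.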

RPMI-8226 = assay: Growth inhibition of human RPMI8226 cells incubated for 48 hrs by sulforhodamine B assay; settings: RPMI-8226, 48 h; for TGI: read-out: pTGI (converted); how it was run: as §1
A549 = assay: Growth inhibition of human A549/ATCC cells incubated for 48 hrs by sulforhodamine B assay; settings: A549, 48 h; for TGI: read-out: pTGI (converted); how it was run: as §1
HOP-62 = assay: Growth inhibition of human HOP62 cells incubated for 48 hrs by sulforhodamine B assay; settings: HOP-62, 48 h; for CC50: read-out: pLC50 (the source's name) (converted); for TGI: read-out: pTGI (converted); how it was run: as §1
NCI-H23 = assay: Growth inhibition of human NCI-H23 cells incubated for 48 hrs by sulforhodamine B assay; settings: NCI-H23, 48 h; for TGI: read-out: pTGI (converted); how it was run: as §1
NCI-H522 = assay: Growth inhibition of human NCI-H522 cells incubated for 48 hrs by sulforhodamine B assay; settings: NCI-H522, 48 h; for TGI: read-out: pTGI (converted); how it was run: as §1
HCC 2998 = assay: Growth inhibition of human HCC2998 cells incubated for 48 hrs by sulforhodamine B assay; settings: HCC 2998, 48 h; for TGI: read-out: pTGI (converted); how it was run: as §1
HCT-116 = assay: Growth inhibition of human HCT116 cells incubated for 48 hrs by sulforhodamine B assay; settings: HCT-116, 48 h; for TGI: read-out: pTGI (converted); how it was run: as §1
HCT-15 = assay: Growth inhibition of human HCT15 cells incubated for 48 hrs by sulforhodamine B assay; settings: HCT-15, 48 h; for TGI: read-out: pTGI (converted); how it was run: as §1
KM12 = assay: Growth inhibition of human KM12 cells incubated for 48 hrs by sulforhodamine B assay; settings: KM12, 48 h; for TGI: read-out: pTGI; how it was run: as §1
SW-620 = assay: Growth inhibition of human SW620 cells incubated for 48 hrs by sulforhodamine B assay; settings: SW-620, 48 h; for TGI: read-out: pTGI (converted)
How it was run: (§2)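 Tested in the NCI 60-human-tumour-cell-line screen using the five-dose format. GI₅₀ was derived from each cell line's dose-response. TGI and LC₅₀ were derived from the same dose-response data.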

SF-268 = assay: Growth inhibition of human SF268 cells incubated for 48 hrs by sulforhodamine B assay; settings: SF-268, 48 h; for TGI: read-out: pTGI (converted); how it was run: as §1
SF-295 = assay: Growth inhibition of human SF295 cells incubated for 48 hrs by sulforhodamine B assay; settings: SF-295, 48 h; for TGI: read-out: pTGI (converted); how it was run: as §1
U-251 = assay: Growth inhibition of human U251 cells incubated for 48 hrs by sulforhodamine B assay; settings: U-251, 48 h; for TGI: read-out: pTGI (converted); how it was run: as §2
LOX IMVI = assay: Growth inhibition of human LOXIMVI cells incubated for 48 hrs by sulforhodamine B assay; settings: for TGI: read-out: pTGI (converted); how it was run: as §1
Malme-3M = assay: Growth inhibition of human MALME-3M cells incubated for 48 hrs by sulforhodamine B assay; settings: for TGI: read-out: pTGI (converted); how it was run: as §1
SK-MEL-28 = assay: Growth inhibition of human SK-MEL-28 cells incubated for 48 hrs by sulforhodamine B assay; settings: SK-MEL-28, 48 h; for TGI: read-out: pTGI (converted); how it was run: as §1
SK-MEL-5 = assay: Growth inhibition of human SK-MEL-5 cells incubated for 48 hrs by sulforhodamine B assay; settings: SK-MEL-5, 48 h; for TGI: read-out: pTGI (converted); how it was run: as §1
UACC-62 = assay: Growth inhibition of human UACC62 cells incubated for 48 hrs by sulforhodamine B assay; settings: UACC-62, 48 h; for TGI: read-out: pTGI (converted); how it was run: as §2
IGROV-1 = assay: Growth inhibition of human IGROV1 cells incubated for 48 hrs by sulforhodamine B assay; settings: IGROV-1, 48 h; for TGI: read-out: pTGI (converted); how it was run: as §1
OVCAR-3 = assay: Growth inhibition of human OVCAR3 cells incubated for 48 hrs by sulforhodamine B assay; settings: OVCAR-3, 48 h; for TGI: read-out: pTGI (converted); how it was run: as §1
OVCAR-8 = assay: Growth inhibition of human OVCAR8 cells incubated for 48 hrs by sulforhodamine B assay; settings: OVCAR-8, 48 h; for TGI: read-out: pTGI (converted); how it was run: as §1
SK-OV-3 = assay: Growth inhibition of human SKOV3 cells incubated for 48 hrs by sulforhodamine B assay; settings: SK-OV-3, 48 h; for TGI: read-out: pTGI (converted); how it was run: as §1
A498 = assay: Growth inhibition of human A498 cells incubated for 48 hrs by sulforhodamine B assay; settings: A498, 48 h; for TGI: read-out: pTGI (converted)
How it was run: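 Run within the NCI-60 human tumour cell line panel as a dose-response screen. For each cell line the readouts are GI50, TGI and LC50. Per-line log values also feed a mean-graph analysis, in which the arithmetic mean of the log values across all lines is subtracted from each line's log value.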

ACHN = assay: Growth inhibition of human ACHN cells incubated for 48 hrs by sulforhodamine B assay; settings: for TGI: read-out: pTGI (converted); how it was run: as §1
CAKI-1 = assay: Growth inhibition of human Caki1 cells incubated for 48 hrs by sulforhodamine B assay; settings: CAKI-1, 48 h; for TGI: read-out: pTGI (converted); how it was run: as §1
SN12C = assay: Growth inhibition of human SN12C cells incubated for 48 hrs by sulforhodamine B assay; settings: for TGI: read-out: pTGI (converted); how it was run: as §1
UO-31 = assay: Growth inhibition of human UO31 cells incubated for 48 hrs by sulforhodamine B assay; settings: UO-31, 48 h; for TGI: read-out: pTGI (converted); how it was run: as §2
BT-549 = assay: Growth inhibition of human BT549 cells incubated for 48 hrs by sulforhodamine B assay; settings: BT-549, 48 h; for TGI: read-out: pTGI (converted); how it was run: as §1
MDA-MB-468 = assay: Growth inhibition of human MDA-MB-468 cells incubated for 48 hrs by sulforhodamine B assay; settings: MDA-MB-468, 48 h; for CC50: read-out: pLC50 (the source's name) (converted); for TGI: read-out: pTGI (converted); how it was run: as §1

## COC(=O)/C=C1\CC[C@H]2[C@@H](CC(=O)[C@H]3C(C)(C)C(=O)CC[C@]23C)[C@H]1C
K562
  GI50: 1.15 µM
  LC50: > 34.7 µM
  TGI: 5.37 µM
RPMI-8226
  GI50: 1.29 µM
  LC50: > 34.7 µM
  TGI: 22.4 µM
A549
  GI50: 0.427 µM
  LC50: 1.82 µM
  TGI: 0.891 µM
HOP-62
  GI50: 0.55 µM
  CC50: 2.63 µM
  TGI: 1.2 µM
NCI-H23
  GI50: 0.661 µM
  LC50: > 34.7 µM
  TGI: 1.78 µM
NCI-H522
  GI50: 0.166 µM
  LC50: > 34.7 µM
  TGI: 0.977 µM
HCC 2998
  GI50: 1.45 µM
  LC50: > 34.7 µM
  TGI: 8.13 µM
HCT-116
  GI50: 0.646 µM
  LC50: 2.88 µM
  TGI: 1.38 µM
HCT-15
  GI50: 0.692 µM
  LC50: 3.31 µM
  TGI: 1.51 µM
KM12
  GI50: 1.23 µM
  LC50 (concentration killing 50% of cells): 24 µM
  TGI: 5.25 µM
SW-620
  GI50: 0.708 µM
  LC50: 9.12 µM
  TGI: 1.7 µM
SF-268
  GI50: 0.331 µM
  LC50: 1.91 µM
  TGI: 0.813 µM
SF-295
  GI50: 0.741 µM
  LC50: 6.03 µM
  TGI: 1.74 µM
U-251
  GI50: 0.646 µM
  LC50: 2.63 µM
  TGI: 1.32 µM
LOX IMVI
  GI50: 0.692 µM
  LC50: 5.25 µM
  TGI: 1.66 µM
Malme-3M
  GI50: 0.724 µM
  LC50: 6.92 µM
  TGI: 1.66 µM
SK-MEL-28
  GI50: 1.17 µM
  LC50: > 34.7 µM
  TGI: 5.01 µM
SK-MEL-5
  GI50: 0.708 µM
  LC50: 3.16 µM
  TGI: 1.48 µM
UACC-62
  GI50: 0.832 µM
  LC50: 11.5 µM
  TGI: 2.29 µM
IGROV-1
  GI50: 1.29 µM
  LC50: > 34.7 µM
  TGI: 7.59 µM
OVCAR-3
  GI50: 0.661 µM
  LC50: 2.51 µM
  TGI: 1.29 µM
OVCAR-8
  GI50: 0.851 µM
  LC50: 11 µM
  TGI: 2.29 µM
SK-OV-3
  GI50: 1.02 µM
  LC50: > 34.7 µM
  TGI: 3.16 µM
A498
  LC50: > 34.7 µM
  TGI: 1.74 µM
ACHN
  GI50: 0.162 µM
  LC50: 1.86 µM
  TGI: 0.617 µM
CAKI-1
  GI50: 0.661 µM
  LC50: 2.95 µM
  TGI: 1.38 µM
SN12C
  GI50: 0.513 µM
  LC50: > 34.7 µM
  TGI: 1.86 µM
UO-31
  GI50: 0.55 µM
  LC50: 2.24 µM
  TGI: 1.1 µM
BT-549
  GI50: 0.676 µM
  LC50: 5.13 µM
  TGI: 1.66 µM
MDA-MB-468
  GI50: 1.7 µM
  CC50: > 34.7 µM
  TGI: 12.3 µM

## COC(=O)/C=C1\CC[C@H]2[C@@H](CC(=O)[C@H]3C(C)(C)[C@@H](O)CC[C@]23C)[C@H]1C
K562
  GI50: 5.13 µM
  LC50: > 34.7 µM
  TGI: 28.8 µM
RPMI-8226
  GI50: 8.91 µM
  LC50: > 34.7 µM
  TGI: > 34.7 µM
A549
  GI50: 0.603 µM
  LC50: 2.09 µM
  TGI: 1.12 µM
HOP-62
  GI50: 1.1 µM
  CC50: 15.1 µM
  TGI: 4.47 µM
NCI-H23
  GI50: 1.23 µM
  LC50: > 34.7 µM
  TGI: 7.76 µM
NCI-H522
  GI50: 0.741 µM
  LC50: 27.5 µM
  TGI: 2.29 µM
HCC 2998
  GI50: 10.7 µM
  LC50: > 34.7 µM
  TGI: > 34.7 µM
HCT-116
  GI50: 1.41 µM
  LC50: > 34.7 µM
  TGI: 6.31 µM
HCT-15
  GI50: 4.07 µM
  LC50: 30.2 µM
  TGI: 11 µM
KM12
  GI50: 11 µM
  LC50 (concentration killing 50% of cells): > 34.7 µM
  TGI: > 34.7 µM
SW-620
  GI50: 1.74 µM
  LC50: > 34.7 µM
  TGI: 10 µM
SF-268
  GI50: 1.17 µM
  LC50: 14.5 µM
  TGI: 4.47 µM
SF-295
  GI50: 1.45 µM
  LC50: > 34.7 µM
  TGI: 7.59 µM
U-251
  GI50: 1.7 µM
  LC50: 19.5 µM
  TGI: 6.76 µM
LOX IMVI
  GI50: 2 µM
  LC50: > 34.7 µM
  TGI: 9.55 µM
Malme-3M
  GI50: 1.48 µM
  LC50: 24.5 µM
  TGI: 7.08 µM
SK-MEL-28
  GI50: 9.33 µM
  LC50: > 34.7 µM
  TGI: 33.1 µM
SK-MEL-5
  GI50: 1.29 µM
  LC50: 25.7 µM
  TGI: 5.75 µM
UACC-62
  GI50: 5.62 µM
  LC50: > 34.7 µM
  TGI: 16.6 µM
IGROV-1
  GI50: 3.8 µM
  LC50: > 34.7 µM
  TGI: 22.4 µM
OVCAR-3
  GI50: 1.32 µM
  LC50: 21.4 µM
  TGI: 4.9 µM
OVCAR-8
  GI50: 1.38 µM
  LC50: > 34.7 µM
  TGI: 7.24 µM
SK-OV-3
  GI50: 8.51 µM
  LC50: > 34.7 µM
  TGI: 22.9 µM
A498
  LC50: > 34.7 µM
  TGI: 14.8 µM
ACHN
  GI50: 0.794 µM
  LC50: 10 µM
  TGI: 2.19 µM
CAKI-1
  GI50: 1.38 µM
  LC50: > 34.7 µM
  TGI: 6.76 µM
SN12C
  GI50: 1.1 µM
  LC50: > 34.7 µM
  TGI: 5.89 µM
UO-31
  GI50: 1.05 µM
  LC50: 16.2 µM
  TGI: 5.01 µM
BT-549
  GI50: 1.26 µM
  LC50: > 34.7 µM
  TGI: 5.5 µM
MDA-MB-468
  GI50: 10 µM
  CC50: > 34.7 µM
  TGI: > 34.7 µM
